# IDH1 R132H inh: inhibitors of human IDH1 R132H; O75874; IDH1 R132H reductase, diaphorase/resazurin fluorescence, 60 min; hit rate 0.18% among 70,000; inhibition, % at 10 µM; AID 624101; in the data active = inhibition above about 34%; inconclusive = no clear call, values can overlap the other calls; inactive = below about 11%
# Target sequence (O75874 whole entry R132H): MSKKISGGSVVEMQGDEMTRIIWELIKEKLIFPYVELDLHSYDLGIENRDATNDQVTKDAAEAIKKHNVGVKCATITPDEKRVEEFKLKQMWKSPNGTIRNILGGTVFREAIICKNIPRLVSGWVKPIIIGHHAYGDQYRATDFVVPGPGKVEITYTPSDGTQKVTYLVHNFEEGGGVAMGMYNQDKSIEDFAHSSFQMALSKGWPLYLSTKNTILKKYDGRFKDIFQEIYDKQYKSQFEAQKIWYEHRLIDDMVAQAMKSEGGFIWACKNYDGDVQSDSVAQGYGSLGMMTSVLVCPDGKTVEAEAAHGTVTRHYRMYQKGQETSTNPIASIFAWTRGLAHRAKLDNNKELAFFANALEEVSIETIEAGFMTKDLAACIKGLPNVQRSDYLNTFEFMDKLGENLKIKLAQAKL
# KDM4C inh: blocks human GASC-1 (KDM4C) demethylase activity; Q9H3R0; GST-KDM4C 2-372, H3K9me3 peptide, LANCE TR-FRET; inhibition, % at 12.5 µM; hit rate 0.15% among 96,000; AID 720574;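 active = mean replicate inhibition above about 25%, with at least 55% of replicates also reaching it, limit read from the data, passing the limit was not always enough; inconclusive = only one of those two conditions met; inactive = neither condition met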
#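 Material: N-terminal GST-fused human GASC-1 (KDM4C) fragment, residues 2-372. Input: 10 nM enzyme. Incubation: enzyme reaction 30 min, then detection 60 min, both room temperature. Doses: one test concentration per compound. Read-out basis: inhibition from TR-FRET ratio decrease. Detection: LANCE TR-FRET, excitation 340 nm, emissions 618 and 671 nm.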
# T cruzi growth-1: blocks T. cruzi growth in NIH3T3 culture | T. cruzi beta-gal in NIH3T3, GalScreen luminescence, 90 h | inhibition, % at 8.34 µM | hit rate 5.9% among 77,000;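 active = mean inhibition above about 93%, with at least 55% of replicates each passing it, limit read from the data, passing the limit was not always enough; inconclusive = only one of those two conditions holds; inactive = neither condition holds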
# T cruzi growth-2: Trypanosoma cruzi proliferation inhibition. inhibition, % at 8.35 µM. T. cruzi beta-gal in NIH3T3, GalScreen luminescence, 90 h. AID 651739. hit rate 72% among 5,600. shares compounds with T cruzi growth-1;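 active = mean replicate inhibition above about 95% and at least 55% of replicates individually reaching it, limit read from the data; inconclusive = only one of the two criteria is met; inactive = neither criterion is met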
# T cruzi growth-3: Trypanosoma cruzi proliferation inhibition; shares compounds with T cruzi growth-1; hit rate 21% among 5,600; inhibition, % at 2.09 µM; T. cruzi beta-gal in NIH3T3, GalScreen luminescence, 90 h;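 active = mean inhibition above about 95%, with at least 55% of replicates also reaching it, limit read from the data; inconclusive = meets just one of the two conditions; inactive = meets neither condition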
# 3T3 cytotox: NIH/3T3 (mouse) viability loss; shares compounds with T cruzi growth-1; cytotoxicity (signal decrease), % at 8.35 µM; hit rate 14% among 5,600; NIH/3T3 viability, CellTiter-Glo ATP luminescence, 90 h;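 active = mean signal decrease across replicates above about 35% based on untreated-well scatter, with enough replicates individually passing, limit read from the data; inconclusive = no rule stated though some were filed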
# NIH3T3 tox 2: kills mouse NIH/3T3 fibroblasts; shares compounds with T cruzi growth-1; NIH/3T3 viability, CellTiter-Glo ATP luminescence, 90 h; inhibition, % at 24.9 µM; hit rate 56% among 5,600; AID 651744;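 active = mean loss of cell viability signal at or above a set limit, and enough replicates individually reaching it; inconclusive = meets only the mean limit or only the replicate share; inactive = meets neither condition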
# A number is an active result; 0 = inactive; ? = inconclusive; - = not tested or not shown. The full list was thinned out, with hits kept by preference.
SMILES,IDH1 R132H inh,KDM4C inh,T cruzi growth-1,T cruzi growth-2,T cruzi growth-3,3T3 cytotox,NIH3T3 tox 2
C[C@H]1CN([C@@H](C)CO)S(=O)(=O)c2ccc(-c3ccncc3)cc2O[C@@H]1CN(C)C(=O)c1cccc(F)c1,0,0,113.6,0,0,0,?
CCc1csc(N2[C@H](C#N)[C@@H](c3ccc(-c4ccc(F)cc4)cc3)[C@H]2CO)n1,-,0,106.0,105.6,98.5,0,?
COc1cccc(-c2ccc3c(c2)O[C@@H](CN(C)C(=O)c2ccccc2F)[C@H](C)CN([C@@H](C)CO)S3(=O)=O)c1,0,0,-,-,-,-,-
COc1cccc(NC(=O)CC2OCCN(Cc3ccccc3)C2=O)c1 (stereo not given),0,-,-,-,-,-,-
CC(C)CC#Cc1cnc2c(c1)C(=O)N([C@H](C)CO)C[C@@H](C)[C@H](CN(C)Cc1ccccc1F)O2,0,0,?,106.2,0,0,76.2
CC(C)NC(=O)N(C)C[C@H]1Oc2cc(C#Cc3ccc(F)cc3)ccc2S(=O)(=O)N([C@@H](C)CO)C[C@@H]1C,0,0,0,-,-,-,-
COc1ccc(NC(=O)Nc2ccc3c(c2)[C@H]2C[C@H](CC(=O)NCc4ccc5c(c4)OCO5)O[C@@H](CO)[C@H]2O3)cc1,0,0,0,-,-,-,-
C[C@H]1CCCCO[C@@H](CN(C)CC2CC2)[C@@H](C)CN([C@@H](C)CO)C(=O)c2cc(NC(=O)Nc3ccc(F)cc3)ccc2O1,-,0,0,-,-,-,-
COc1cccc(-c2ccc3c(c2)O[C@H](CN(C)C(=O)c2ccccc2F)[C@@H](C)CN([C@H](C)CO)S3(=O)=O)c1,0,0,-,-,-,-,-
O=C(c1cccc(F)c1)N1CCCCN2[C@@H](CO)[C@H](c3ccc(C#CC4(O)CCCC4)cc3)[C@@H]2C1,-,0,?,0,0,0,?
O=C(Nc1scc(-c2ccccc2)c1C(=O)NCc1ccco1)c1ccccc1,0,-,-,-,-,-,-
CC(C)NC(=O)N(C)C[C@@H]1Oc2cc(C#Cc3ccc(F)cc3)ccc2S(=O)(=O)N([C@@H](C)CO)C[C@@H]1C,0,0,114,107,0,0,?
CC(C)c1ccc2oc(-c3ccc(NC(=O)COc4ccc([N+](=O)[O-])cc4)cc3)nc2c1,0,-,-,-,-,-,-
COc1ccc(S(=O)(=O)N(C)C[C@@H]2OCCCC[C@H](C)Oc3ccc(NC(=O)Nc4ccccc4)cc3C(=O)N([C@@H](C)CO)C[C@@H]2C)cc1,0,0,?,105,0,0,0
COc1ccccc1OCCCSc1nc(-c2ccccc2)cc(=O)[nH]1,0,-,-,-,-,-,-
C[C@@H]1CCCCO[C@H](CN(C)Cc2ccc3c(c2)OCO3)[C@@H](C)CN([C@@H](C)CO)C(=O)c2cc(NC(=O)NC3CCCCC3)ccc2O1,0,0,0,-,-,-,-
COc1ccc(NC(=O)CSc2nc3ccc([N+](=O)[O-])cc3s2)cc1Cl,0,-,-,-,-,-,-
C=CCC/C=N/NC(=O)CCCCCCC(=O)Nc1ccccc1O,0,-,-,-,-,-,-
C[C@@H]1CCCCO[C@@H](CN(C)S(=O)(=O)c2ccc(Cl)cc2)[C@H](C)CN([C@H](C)CO)C(=O)c2cc(NC(=O)C3CCCCC3)ccc2O1,-,0,108.3,110.8,113.4,0,0
CC(C)CC#Cc1ccc2c(c1)O[C@@H](CN(C)Cc1ccc(F)cc1)[C@H](C)CN([C@H](C)CO)S2(=O)=O,0,0,0,-,-,-,-
O=C(CSCc1ccccc1Br)Nc1cccnc1,0,-,-,-,-,-,-

# Source: PubChem BioAssay (Broad Institute)
